Broadly, the IC50 is the concentration needed to halve the response being measured.

The results in this text go back to ChEMBL document CHEMBL3414543, “Novel series of benzoquinones with high potency against 5-lipoxygenase in human polymorphonuclear leukocytes” (Eur J Med Chem, 2015).

Some results are limits rather than exact numbers.

Experiment [1] deals with T1, Polyunsaturated fatty acid lipoxygenase ALOX12 (Homo sapiens) (UniProt P18054).
T1 sequence (whole entry): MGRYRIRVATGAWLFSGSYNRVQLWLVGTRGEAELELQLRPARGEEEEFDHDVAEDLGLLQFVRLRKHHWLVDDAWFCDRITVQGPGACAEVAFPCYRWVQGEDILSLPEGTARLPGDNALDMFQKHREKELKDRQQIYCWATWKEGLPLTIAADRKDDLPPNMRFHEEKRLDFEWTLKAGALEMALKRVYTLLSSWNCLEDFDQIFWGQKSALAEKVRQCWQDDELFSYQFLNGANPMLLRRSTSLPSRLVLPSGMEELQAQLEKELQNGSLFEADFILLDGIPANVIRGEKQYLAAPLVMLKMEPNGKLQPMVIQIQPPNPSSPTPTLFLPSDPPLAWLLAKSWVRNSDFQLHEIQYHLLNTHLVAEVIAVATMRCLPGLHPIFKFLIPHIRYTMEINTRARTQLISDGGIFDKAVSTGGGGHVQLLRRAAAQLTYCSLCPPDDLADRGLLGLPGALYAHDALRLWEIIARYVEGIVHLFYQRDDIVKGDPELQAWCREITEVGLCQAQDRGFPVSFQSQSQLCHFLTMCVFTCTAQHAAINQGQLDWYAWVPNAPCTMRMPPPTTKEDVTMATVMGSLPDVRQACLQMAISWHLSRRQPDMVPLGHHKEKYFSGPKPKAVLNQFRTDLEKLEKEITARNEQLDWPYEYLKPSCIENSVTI
The experiment can be described thus: Inhibition of 12-LOX in human blood PMNL assessed as remaining activity by measuring 12-HETE synthesis at 10 uM. The method in brief: (§1)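 PMNL isolated from heparinized blood of fasted healthy donors by dextran sedimentation and Nycoprep centrifugation, with hypotonic lysis of erythrocytes. Cells at 5 × 10⁶ in 1 ml PBS pH 7.4 with 1 mg/ml glucose and 1 mM CaCl₂, preincubated 15 min at 37 °C with compound or 0.1% DMSO vehicle, then stimulated 10 min at 37 °C. 12-HETE or 15-HETE formation measured.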

In experiment [2] the target is T2, Polyunsaturated fatty acid 5-lipoxygenase (Homo sapiens) (UniProt P09917).
T2 sequence (whole entry): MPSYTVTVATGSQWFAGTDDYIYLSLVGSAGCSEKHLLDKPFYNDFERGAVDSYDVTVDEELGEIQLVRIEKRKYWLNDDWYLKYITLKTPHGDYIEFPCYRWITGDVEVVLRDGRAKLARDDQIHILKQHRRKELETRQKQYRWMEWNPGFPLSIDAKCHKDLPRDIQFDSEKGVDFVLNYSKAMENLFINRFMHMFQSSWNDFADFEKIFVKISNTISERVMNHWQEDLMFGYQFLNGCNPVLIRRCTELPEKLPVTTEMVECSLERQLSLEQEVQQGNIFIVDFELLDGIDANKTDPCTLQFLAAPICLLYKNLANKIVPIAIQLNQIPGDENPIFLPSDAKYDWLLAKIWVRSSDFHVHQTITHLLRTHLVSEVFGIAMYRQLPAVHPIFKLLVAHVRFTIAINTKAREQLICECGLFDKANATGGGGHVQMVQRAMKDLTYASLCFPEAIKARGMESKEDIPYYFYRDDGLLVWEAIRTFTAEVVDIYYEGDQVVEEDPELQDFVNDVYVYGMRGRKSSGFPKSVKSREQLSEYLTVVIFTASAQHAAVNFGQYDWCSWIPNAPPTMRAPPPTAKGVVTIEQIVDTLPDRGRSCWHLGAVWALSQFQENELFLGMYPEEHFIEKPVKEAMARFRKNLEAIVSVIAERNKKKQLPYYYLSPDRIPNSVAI
Briefly: Inhibition of 5-LOX in A23187-stimulated human blood PMNL assessed as remaining activity by measuring lipoxygenase products formation at 10 uM pre-incubated for 15 mins followed by stimulation with A23187 for 10 mins by RP-HPLC based cell based assay. Summed up:
(§2)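 Human PMNL (5 × 10⁶ in 1 ml PBS pH 7.4, 1 mg/ml glucose, 1 mM CaCl₂), preincubated 15 min at 37 °C with compound or 0.1% DMSO, then stimulated 10 min at 37 °C with A23187, with or without AA. 5-LO products measured. Values are mean ± S.E. of 3–4 independent experiments. IC₅₀ read graphically from 4–5 concentrations.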

Experiment [3] addresses T3, Polyunsaturated fatty acid 5-lipoxygenase (Homo sapiens, UniProt P09917).
T3 sequence (P09917 whole entry): T2 sequence (whole entry)
Briefly: Inhibition of human recombinant 5-LOX expressed in Escherichia coli BL21 incubated for 10 mins in presence of arachidonic acid by RP-HPLC based cell-free assay. Summed up:
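Recombinant human 5-LO, semi-purified from a 40,000 × g lysate supernatant on ATP-agarose, diluted in ice-cold PBS with 1 mM EDTA and 1 mM ATP. Preincubated 10 min at 4 °C with compound or 0.1% DMSO, warmed 30 s at 37 °C, then started with 2 mM CaCl₂ plus 20 µM AA. Reaction 10 min at 37 °C, stopped with cold methanol, products by RP-HPLC. IC₅₀ from 4–5 concentrations.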

For experiment [4], the target named is T3, Polyunsaturated fatty acid 5-lipoxygenase. Briefly: Inhibition of 5-LOX in A23187-stimulated human blood PMNL assessed as reduction in lipoxygenase products formation pre-incubated for 15 mins followed by stimulation with A23187 for 10 mins by RP-HPLC based cell based assay. The method in brief:
as §2

The target of experiment [5] is T2, Polyunsaturated fatty acid 5-lipoxygenase (Homo sapiens). Briefly: Inhibition of 5-LOX in A23187-stimulated human blood PMNL assessed as remaining activity by measuring lipoxygenase products formation at 10 uM in presence of arachidonic acid pre-incubated for 15 mins followed by stimulation with A23187 for 10 mins by RP-HPLC based cell based assay. The method in brief: as §2

In experiment [6] the target is T4, Polyunsaturated fatty acid lipoxygenase ALOX15 (Homo sapiens) (UniProt P16050).
T4 sequence (whole entry): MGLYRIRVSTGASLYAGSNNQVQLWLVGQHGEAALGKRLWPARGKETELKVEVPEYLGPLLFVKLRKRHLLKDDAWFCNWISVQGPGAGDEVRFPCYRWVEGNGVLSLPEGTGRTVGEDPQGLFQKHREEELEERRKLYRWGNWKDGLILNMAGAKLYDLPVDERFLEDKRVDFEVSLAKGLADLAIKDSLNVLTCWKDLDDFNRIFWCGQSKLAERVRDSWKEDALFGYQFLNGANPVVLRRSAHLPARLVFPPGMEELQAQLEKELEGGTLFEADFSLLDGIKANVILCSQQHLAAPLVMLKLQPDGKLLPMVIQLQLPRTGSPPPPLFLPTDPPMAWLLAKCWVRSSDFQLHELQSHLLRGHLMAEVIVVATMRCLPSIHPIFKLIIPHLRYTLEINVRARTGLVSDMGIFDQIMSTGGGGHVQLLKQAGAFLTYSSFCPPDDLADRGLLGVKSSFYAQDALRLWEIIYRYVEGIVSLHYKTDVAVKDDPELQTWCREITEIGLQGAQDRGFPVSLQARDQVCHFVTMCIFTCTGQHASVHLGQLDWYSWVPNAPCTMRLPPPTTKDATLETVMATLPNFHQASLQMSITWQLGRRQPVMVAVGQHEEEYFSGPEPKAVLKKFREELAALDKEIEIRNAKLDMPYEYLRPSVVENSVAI
The experiment can be described thus: Inhibition of 15-LOX-1 in human blood PMNL assessed as remaining activity by measuring 15-HETE synthesis at 10 uM. The method in brief:
as §1

The target in experiment [7] is T3, Polyunsaturated fatty acid 5-lipoxygenase. The experiment can be described thus: Inhibition of 5-LOX in A23187-stimulated human blood PMNL assessed as reduction in lipoxygenase products formation in presence of arachidonic acid pre-incubated for 15 mins followed by stimulation with A23187 for 10 mins by RP-HPLC based cell based assay. Summed up:
as §2

For `CCCCCCC1=C(O)C(=O)C=C(O)C1=O`, the Activity in experiment [1] amounted to 105%; in experiment [2] it was 134%; in experiment [5] it was 79.9%; in experiment [6], 89.8%. The IC50 in experiment [3] was 4 µM; in experiment [4] it was greater than 10 µM; in experiment [7], greater than 10 µM.

Take `CCCCCCCCCCCCCCCCC1=C(OC)C(=O)C=C(OC)C1=O`: the Activity was found to be 121% in experiment [1], 80.1% in experiment [2] and 97.8% in experiment [6]. The values for the IC50 in experiment [3], in experiment [4] and in experiment [7] were 1.6 µM, greater than 10 µM and 3.5 µM, respectively.

For the compound `CC(C)=CCC/C(C)=C/CC1=C(O)C(=O)C=C(O)C1=O`, the Activity in experiment [1] was found to be 80.5%; in experiment [2], 114%; in experiment [5] it was 81.9%; in experiment [6], 92%. The 50% inhibitory concentration (IC50) in experiment [3] is 1.8 µM; in experiment [4], greater than 10 µM; in experiment [7], greater than 10 µM.

As to `CCCCCCCCCCCCCCCC1=C(OC)C(OC)=CC(=O)C1=O`, the Activity came to 88.9% in experiment [1], 57.6% in experiment [2], 66.8% in experiment [5] and 115% in experiment [6]. Also, the IC50 in experiment [3] was 0.62 µM; in experiment [4], greater than 10 µM; in experiment [7] it was greater than 10 µM.

As for `CCCCCCCCC1=C(O)C(=O)C=C(O)C1=O`, the Activity in experiment [1] is 75.7%; in experiment [2], 53.5%; in experiment [5] it was 80.1%; in experiment [6], 88.9%. For the same compound, the IC50 in experiment [3] is 0.38 µM; in experiment [4], greater than 10 µM; in experiment [7], greater than 10 µM.

In the case of `CCCCCCCCCCCCCC1=C(OC)C(=O)C=C(OC)C1=O`, the results for the Activity in experiment [1] and in experiment [6] were 58.8% and 84.1%, respectively. The IC50 worked out at 0.26 µM in experiment [3], 0.23 µM in experiment [4] and 0.31 µM in experiment [7].

In the case of `CCCCCCCCCCCCCCCCC1=C(O)C(=O)C=C(O)C1=O`, the Activity in experiment [1] came out at 117%; in experiment [2] it was 88%; in experiment [5], 80.5%; in experiment [6], 105%. The IC50 in experiment [3] was 0.19 µM; in experiment [4], greater than 10 µM; in experiment [7], greater than 10 µM.

`CCCCCCCCCCCCC1=C(O)C(=O)C=C(OC)C1=O`: the Activity in experiment [1] is 148%; in experiment [6], 116%. In addition, the IC50 worked out at 0.74 µM in experiment [3], 0.56 µM in experiment [4] and 1.1 µM in experiment [7].

`CCCCCCCCCCC1=C(O)C(=O)C=C(O)C1=O`: the values for the Activity in experiment [1] and in experiment [6] were 76% and 90%, respectively. In addition, the IC50 in experiment [3] worked out at 0.18 µM; in experiment [4], 2 µM; in experiment [7] it was 7.1 µM.

For the compound `CCCCCCC1=C(OC)C(=O)C=C(OC)C1=O`, the Activity in experiment [1] was found to be 102%; in experiment [6], 101%. For the same compound, the values for the IC50 in experiment [3], in experiment [4] and in experiment [7] were 2.6 µM, 0.32 µM and 1.4 µM, respectively.

Take `CCCCCCCCCCCCCCCC1=C(O)C(=O)C=C(O)C1=O`: the Activity in experiment [1] came out at 87.7%; in experiment [5] it was 61.7%; in experiment [6] it was 103%. For the same compound, the IC50 in experiment [3] was 0.23 µM; in experiment [4], 4.3 µM; in experiment [7] it was greater than 10 µM.

As to `COC1=CC(=O)C(=O)C(C/C=C(\C)CCC=C(C)C)=C1OC`, the Activity in experiment [1] amounted to 72.8%; in experiment [6], 125%. In addition, the IC50 in experiment [3] was 0.6 µM; in experiment [4], 0.38 µM; in experiment [7], 0.39 µM.

As for `COC1=CC(=O)C(O)=C(C/C=C(\C)CC/C=C(\C)CCC=C(C)C)C1=O`, the results for the Activity in experiment [1] and in experiment [6] were 108% and 122%, respectively. Also, the results for the concentration for half-maximal inhibition (IC50) in experiment [3], in experiment [4] and in experiment [7] were 5.6 µM, 1.9 µM and 2.4 µM, respectively.

Take `COC1=CC(=O)C(=O)C(C/C=C(\C)CC/C=C(\C)CCC=C(C)C)=C1OC`: the results for the Activity in experiment [1] and in experiment [6] were 211% and 174%, respectively. Moreover, the IC50 turned out to be 0.3 µM in experiment [3], 0.15 µM in experiment [4] and 0.1 µM in experiment [7].

As to `CCCCCCCCCCCCCCCC1=C(OC)C(=O)C=C(OC)C1=O`, the Activity in experiment [1] was 87.3%; in experiment [6] it was 115%. Also, the half-inhibitory concentration (IC50) amounted to 0.27 µM in experiment [3], 0.39 µM in experiment [4] and 0.86 µM in experiment [7].

As for `CC(C)=CCC/C(C)=C/CC/C(C)=C/CC1=C(O)C(=O)C=C(O)C1=O`, the Activity was 78.3% in experiment [1], 85.8% in experiment [2], 66.6% in experiment [5] and 95.2% in experiment [6]. Further, the IC50 in experiment [3] is 2.5 µM; in experiment [4] it was greater than 10 µM; in experiment [7], greater than 10 µM.

Take `CCCCC1=C(OC)C(=O)C=C(OC)C1=O`: the Activity in experiment [1] and in experiment [6] was 103% throughout. Besides, the 50% inhibitory concentration (IC50) in experiment [3] amounted to 3.3 µM; in experiment [4] it was 3.4 µM; in experiment [7], 7.9 µM.

As to `CCCCCCCCCCCCCCC1=C(OC)C(=O)C=C(OC)C1=O`, the Activity in experiment [1] was determined as 84.5%; in experiment [6], 116%. The figures for the IC50 in experiment [3], in experiment [4] and in experiment [7] were 0.21 µM, 0.29 µM and 1.4 µM, respectively.

On to `CCCCCCCCCCCCCC1=C(O)C(=O)C=C(OC)C1=O` [Sorgoleone-364], for which the values for the Activity in experiment [1] and in experiment [6] were 73.2% and 88.1%, respectively. Further, the IC50 came out at 0.92 µM in experiment [3], 0.77 µM in experiment [4] and 2.3 µM in experiment [7].
